The record followed here is article PMC7161550 (British Journal of Pharmacology, 2020).

The structures appear in SMILES notation. Where two headings read alike, the source gives them in different places.

The format of data set [1] is in vivo. Conditions: rat, after BIA 10‐2474 10 mg·kg^−1 p.o.
For data set [2], the target named is T1, rat brain fatty acid amide hydrolase (FAAH) (Rattus norvegicus, UniProt P97612).
T1 sequence (P97612 1-579): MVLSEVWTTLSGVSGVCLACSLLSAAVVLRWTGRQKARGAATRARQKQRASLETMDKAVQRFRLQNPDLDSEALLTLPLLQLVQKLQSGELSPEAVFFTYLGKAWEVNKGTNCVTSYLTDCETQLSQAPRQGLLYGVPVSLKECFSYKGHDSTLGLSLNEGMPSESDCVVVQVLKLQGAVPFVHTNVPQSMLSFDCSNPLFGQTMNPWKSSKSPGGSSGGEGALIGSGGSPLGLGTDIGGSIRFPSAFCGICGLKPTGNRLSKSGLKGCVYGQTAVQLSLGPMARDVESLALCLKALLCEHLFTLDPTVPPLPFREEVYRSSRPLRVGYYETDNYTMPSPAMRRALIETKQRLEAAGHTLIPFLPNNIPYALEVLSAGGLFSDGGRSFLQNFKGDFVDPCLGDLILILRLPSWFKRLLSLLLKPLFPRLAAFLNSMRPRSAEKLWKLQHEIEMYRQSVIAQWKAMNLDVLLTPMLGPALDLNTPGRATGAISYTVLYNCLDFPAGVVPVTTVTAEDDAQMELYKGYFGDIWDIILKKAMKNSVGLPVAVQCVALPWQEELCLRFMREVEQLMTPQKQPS
In kind it is biochemical. Conditions: read-out: IC50 [95% CI]. The method in brief: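 Rat brain membranes from Wistar rats, 10 μg protein, in 1 mM EDTA, 10 mM Tris, pH 7.6. Test compound at 1 nM–10 μM, pre-incubated with enzyme 5–60 min, or reaction started with enzyme when not pre-incubated. Substrate 2 μM AEA + 5 nM 3H‑AEA + 0.1% fatty acid-free BSA, 30 min at room temperature with agitation. Charcoal stop; supernatant 3H‑ethanolamine counted. Blank and vehicle controls; IC50 from normalized variable-slope sigmoidal fit.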

Data set [3] addresses T2, mouse liver fatty acid amide hydrolase (FAAH) (Mus musculus, UniProt O08914).
T2 sequence (O08914 1-579): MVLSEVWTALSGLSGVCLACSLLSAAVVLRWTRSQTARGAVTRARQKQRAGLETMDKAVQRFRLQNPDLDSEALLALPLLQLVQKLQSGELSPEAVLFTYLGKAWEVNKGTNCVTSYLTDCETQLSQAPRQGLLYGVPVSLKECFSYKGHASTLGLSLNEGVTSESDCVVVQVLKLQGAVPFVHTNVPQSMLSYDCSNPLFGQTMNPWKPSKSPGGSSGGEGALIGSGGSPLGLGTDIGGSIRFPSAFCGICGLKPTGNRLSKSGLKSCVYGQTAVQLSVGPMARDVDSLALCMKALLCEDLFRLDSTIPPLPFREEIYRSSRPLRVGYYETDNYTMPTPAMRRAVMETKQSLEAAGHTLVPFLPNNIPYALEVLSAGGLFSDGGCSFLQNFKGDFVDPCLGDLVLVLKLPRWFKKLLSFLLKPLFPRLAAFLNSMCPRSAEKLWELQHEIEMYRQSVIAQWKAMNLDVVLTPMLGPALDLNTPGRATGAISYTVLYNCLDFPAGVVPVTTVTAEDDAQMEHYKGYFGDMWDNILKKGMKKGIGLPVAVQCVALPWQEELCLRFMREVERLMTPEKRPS
As to the kind of experiment: Ex vivo FAAH activity in mouse liver after oral administration. Conditions: 0.1 mg·kg^−1 p.o., 1 hr after dosing. In a few lines:
(§1)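 Liver and half-brain were collected into FAAH membrane buffer (3 mM MgCl2, 1 mM EDTA, 50 mM Tris HCl, pH 7.4) and stored at −20°C. Homogenates (15 μg protein brain, 5 μg liver) were pre-incubated 15 min at 37°C. AEA + 3H‑AEA + BSA was added for 10 min (brain) or 7 min (liver), then charcoal. Scintillation counting gave % remaining activity versus controls after blank subtraction.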

For data set [4], the system named is 229 assays for receptors, enzymes, transporters, ion channels, hormones, growth factors and inflammatory mediators. In kind it is binding. Conditions: 10 and 50 μM.
For data set [5], the target named is T3, mouse brain fatty acid amide hydrolase (FAAH) (Mus musculus, UniProt O08914).
T3 sequence (O08914 1-579): T2 sequence (O08914 1-579)
As to the kind of experiment: Ex vivo FAAH activity in mouse brain after oral administration. Conditions: 0.1 mg·kg^−1 p.o., 1 hr after dosing. In a few lines:
as §1

The subject of data set [6] is brain fatty acid amides (AEA, PEA, OEA). The data set can be described thus: Fatty acid amides. Conditions: mouse brain, 8 hr. The class given is in vivo. In a few lines: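 Frozen brains were thawed at 4°C and weighed. Each sample was extracted with chloroform:MeOH (2:1) plus 0.1 M phosphate buffer, pH 5.6. Deuterated internal standards were spiked in: AEA‑d8, PEA‑d4 and OEA‑d2 for the fatty acid amides, and 2‑AG‑d8 for 2‑AG.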

A short description of data set [7]: Protein binding to cell homogenates. Conditions: 500 μg·ml^−1 of protein. The class given is in vitro ADME.
Data set [8] concerns the target T4, human recombinant fatty acid amide hydrolase (FAAH) (Homo sapiens, UniProt O00519).
T4 sequence (O00519 1-579): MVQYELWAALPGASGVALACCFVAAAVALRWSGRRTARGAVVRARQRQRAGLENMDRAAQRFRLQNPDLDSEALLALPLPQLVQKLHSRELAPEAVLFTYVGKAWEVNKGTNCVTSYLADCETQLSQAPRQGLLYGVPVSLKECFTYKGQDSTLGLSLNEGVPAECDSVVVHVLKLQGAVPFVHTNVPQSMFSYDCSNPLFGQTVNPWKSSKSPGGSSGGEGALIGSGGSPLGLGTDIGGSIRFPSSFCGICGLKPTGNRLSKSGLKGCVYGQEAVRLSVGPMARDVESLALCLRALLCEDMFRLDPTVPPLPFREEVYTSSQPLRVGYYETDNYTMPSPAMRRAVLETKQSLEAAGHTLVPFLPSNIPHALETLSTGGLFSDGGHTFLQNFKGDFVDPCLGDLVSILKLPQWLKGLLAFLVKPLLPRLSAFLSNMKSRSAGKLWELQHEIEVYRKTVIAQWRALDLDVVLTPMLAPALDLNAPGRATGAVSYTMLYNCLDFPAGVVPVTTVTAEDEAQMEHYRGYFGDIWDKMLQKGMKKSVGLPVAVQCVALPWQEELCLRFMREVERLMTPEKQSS
As to the kind of experiment: FAAH activity in intact COS‐hFAAH cells. Conditions: for IC50: read-out: IC50 [95% CI]. In kind it is cell-based.

Another data set concerns COS‐hFAAH cells. The data set can be described thus: Quantification of compounds in COS‐hFAAH supernatant, cell lysates and medium. Conditions: 1, 3 and 24 hr. In kind it is in vitro ADME.
Data set [9] concerns the target T5, fatty acid amide hydrolase (Rattus norvegicus, UniProt P97612).
T5 sequence (P97612 1-579): T1 sequence (P97612 1-579)
The data set can be described thus: Gel‐based competitive ABPP in vitro, TAMRA‐FP probe, rat brain fractions. Conditions: 1 hr. The class given is biochemical. In a few lines: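 Rat brain membrane and soluble protein extracts (200 μg) were incubated 1 hr at room temperature with test compound at 1 nM–100 μM, DMSO vehicle or PMSF 3 mM. Active serine hydrolases were then labelled with TAMRA‑FP probe (2 μM final) for 1 hr at room temperature. Bands were visualized by in-gel fluorescence.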

Data set [10] concerns the target T6, rat brain fatty acid amide hydrolase (Rattus norvegicus, UniProt P97612).
T6 sequence (P97612 1-579): T1 sequence (P97612 1-579)
As to the kind of experiment: FAAH progression curves, kinetic constants k obs and k inact/K I. The class given is biochemical. Conditions: inhibition of rat brain FAAH, 37°C.

With `CN(C(=O)n1cnc(-c2ccc[n+]([O-])c2)c1)[C@H]1CC[C@H](O)CC1` [BIA 10‐2639, 3‐(1‐(((1R,4R)‐4‐hydroxycyclohexyl)(methyl)carbamoyl)‐1H‐imidazol‐4‐yl)pyridine 1‐oxide], the “brain levels at all time points measured” value in data set [1] is “below the limit of quantification”.
In general, IC50 refers to the concentration needed to halve the response being measured. Take `O=C(Nc1cnccc1Cl)N1CCN(Cc2ccc3c(c2)OC(F)(F)O3)CC1` [JNJ‐42165279]: the IC50 amounted to 472 nM in [2] (pre‐incubation 0 min); 365 nM in data set [2] (pre‐incubation 5 min); 272 nM in data set [2] (pre‐incubation 15 min); 221 nM in data set [2] (pre‐incubation 30 min); 161 nM in data set [2] (pre‐incubation 45 min); 94.3 nM in data set [2] (pre‐incubation 60 min). The values for the IC50 in data set [8] (incubation 1 hr), in [8] (incubation 3 hr) and in [8] (incubation 24 hr) were 26.2 nM, 25.1 nM and 41.5 nM, respectively. Besides, the “inhibition of liver FAAH” value in data set [3] amounted to 25.5%. In data set [4], the “off‐target activity at the sites studied” value is “some weak activity at just seven sites”. The “inhibition of brain FAAH” value in data set [5] came to 19.2%. Besides, the AEA in [6] (1 mg·kg^−1 p.o.) is listed as 89.0 ± 20.6 % of control; in data set [6] (3 mg·kg^−1 p.o.), 83.6 ± 9.1 % of control; in data set [6] (10 mg·kg^−1 p.o.), 86.5 ± 4.8 % of control; in data set [6] (30 mg·kg^−1 p.o.) it was 95.5 ± 2.5 % of control. In addition, the OEA in data set [6] (1 mg·kg^−1 p.o.) is 114.9 ± 13.36 % of control; in [6] (3 mg·kg^−1 p.o.), 121.7 ± 10.2 % of control; in [6] (10 mg·kg^−1 p.o.), 147.3 ± 13.8 % of control; in data set [6] (30 mg·kg^−1 p.o.) it was 234.9 ± 46.8 % of control. The PEA in data set [6] (1 mg·kg^−1 p.o.) is given as 123.4 ± 11.2 % of control; in data set [6] (3 mg·kg^−1 p.o.), 138.3 ± 19.4 % of control; in data set [6] (10 mg·kg^−1 p.o.), 205.6 ± 37.0 % of control; in data set [6] (30 mg·kg^−1 p.o.), 382.2 ± 103.5 % of control. Also, in [7], the “mean % free fraction ± SD” value is recorded as 64.3 ± 4.0%. Moreover, the “inhibition level above 30 nM” value in data set [8] (1‐ and 3‐hr periods) is “around 50%”. For the same compound, the “detection in cell lysates” value in the data set on COS‐hFAAH cells is reported as “undetectable”. The “stability in cellular media over time” value in the data set with COS‐hFAAH cells is “stable”. In addition, in [9], the “concentration that completely inhibited the band corresponding to the MW of FAAH” value worked out at 10 µM. In addition, the “k inact/K I” value in data set [10] was 5,092 M·s^−1.
With `CN(C(=O)n1cnc(-c2cccnc2)c1)[C@H]1CC[C@H](O)CC1` [BIA 10‐2631, N‐((1R,4R)‐4‐hydroxycyclohexyl)‐N‐methyl‐4‐(pyridin‐3‐yl)‐1H‐imidazole‐1‐carboxamide], in [1], the “brain levels at all time points measured” value was “below the limit of quantification”.
